The values that follow come from PubChem BioAssay.

Unmarked numbers belong to inactive results. Results filed as inconclusive are left out. Active and inactive are the calls of the source.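 Rule for the calls, unless noted: active = RAM network inhibition above 8.4% in each of two replicates, 3 SD over the compound average; inconclusive = above 8.4% inhibition in only one replicate; inactive = 8.4% inhibition or less in each replicate.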

The nature of assay [1]: S. cerevisiae growth inhibition in permissive medium (OD615), pilot counter-assay for S. cerevisiae lifespan shortening project, permissive growth control (AID 705;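 active = growth inhibition above 25% in both replicates, a cutoff set 3 SD above the mean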). The settings on record: OD615, 24 h, at 10 µM, active compounds read high. The essentials:
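System: Engineered DeaD yeast | Buffer or medium: SC raffinose/galactose permissive medium | Incubation: Cells pre-grown 4 h, then 24 h compound exposure, 30 °C humidified | Measured by: Absorbance (optical density) at 615 nm | Read-out: Reduction in yeast growth (OD615)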

Assay [2] in a line: S. cerevisiae growth inhibition in restrictive medium, OD615, pilot screen, restrictive growth control, yeast lifespan reduction project (AID 706;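 active = growth inhibition above a set limit, 3 SD over mean compound inhibition, in both replicates, cut at about 43% in these data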;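 note: modified DeaD lifespan yeast strain shifted to restrictive glucose medium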). The settings on record: OD615, 48 h, at 10 µM, active compounds read high. The essentials:
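Material: modified S. cerevisiae; Medium: glucose-based CSMM-D restrictive medium; Compound dosing: one concentration, 10 µM final, 0.25% DMSO; Incubation: 48 h compound exposure at 30 °C; Measured by: OD615.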

Assay [3] in a line: doxorubicin toxicity protection in MRP-1 cells – H69AR cells, CellTiter-Glo, duplicate, MRP-1 activator project, pilot screen (AID 807;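 active = viability increase at or above a cutoff of the median across tested compounds plus 3 SD, cut at about 8.5% in these data, passing the limit was not always enough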;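 note: compound pretreatment 18-22 h then 72 h combined with doxorubicin; 0% = doxorubicin alone and 100% = vehicle without doxorubicin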). Particulars: H69AR viability with doxorubicin, CellTiter-Glo luminescence; at 10 µM; active compounds read high. A general note: In ATP-based viability assays light output follows the ATP content of the culture.
The nature of assay [4]: viability of HCT116 without oncogenic beta-catenin – human colon tumor cells, pilot screen (AID 823;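 active = cell viability at or below a set limit in both duplicate runs, the limit being the all-compound median minus 4 SD, cut at about 23% in these data, passing the limit was not always enough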;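 note: 0% = wells killed by 20 µM Hyamine and 100% = untreated DMSO cell wells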). The settings on record: HCT116 beta-catenin knockout viability, CellTiter-Glo, 60 h; at 10 µM; active compounds read low.
Assay [5] is described as follows: viability of PTEN-null HCT116 cells – cell-based, HCT116 clonal line, CellTiter-Glo, pilot screen (AID 824;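 active = viability at or below 27.92% in each of two runs, the all-compound median minus 4 SD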;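 note: 0% = 20 µM Hyamine control and 100% = vehicle cell control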). Particulars: HCT116 PTEN-deleted viability, 60 h, at 10 µM, active compounds read low.
The nature of assay [6]: RAM pathway blockade in budding yeast – dse1pr::URA3 reporter, 5-FOA selection, pilot screen (AID 869;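 active = inhibition over a set limit, the all-compound mean plus 3 SD, in both replicate runs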;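 note: 0% = DMSO wells with no growth and 100% = 10 µM 1-NA-PP1 with full growth; RAM network block rescues cells from 5-FOA so hits raise OD615 growth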). Particulars: S. cerevisiae dse1pr::URA3 5-FOA growth, OD615, 2 d; at 10 µM; active compounds read high; strain carries analog-sensitive mutant Cbk1 kinase.
The nature of assay [7]: RAM signaling pathway blockade in yeast – S. cerevisiae, Pdr1DBD-CYC8 efflux-inhibited sensitized strain, primary screen (AID 1298).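 Note: 0% = DMSO untreated cells without growth and 100% = 10 µM 1-NA-PP1 full growth; higher means more yeast growth rescued from 5-FOA killing.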 The settings on record: S. cerevisiae cbk1-as DSE1-URA3 strain, 5-FOA growth OD615, 2 d; at 50 µM; active compounds read high.

One may read the viability as a read-out of living cells in per cent, often relative to untreated cells. For orientation: inhibition means the change of the read-out against control, counted positive when it falls.

On to `COc1cccc2sc(Nc3nnc(-c4ccccc4Cl)o3)nc12`, for which the growth inhibition in assay [1] was -29.8%; in assay [2] it was -13.7%. Further, the viability increase in assay [3] is -4.31%. For the same compound, the viability in assay [4] was 15.4% (active); in assay [5], 18.8% (active). Besides, the inhibition in assay [6] was 1.1%. In addition, the RAM network inhibition in assay [7] is 1.26%.

For the compound `Cn1c(=O)[nH]c(=O)c2[nH]c(CN3CCN(Cc4ccccc4)CC3)nc21`, the growth inhibition in assay [1] was -9.19%; in assay [2], -10%. Besides, the viability increase in assay [3] was -0.77%. Also, the viability in assay [4] is 104%; in assay [5], 99.5%. Further, in assay [6], the inhibition was 0.395%. Besides, in assay [7], the RAM network inhibition is 1.09%.

With `O=C(NCC(c1ccc(F)cc1)N1CCOCC1)c1ccc(Br)o1` (configuration not stated), the growth inhibition in assay [1] was -9.34%; in assay [2], -13.2%. Besides, in assay [3], the viability increase is -1.97%. The viability in assay [4] is 86.3%; in assay [5] it was 81.8%. Moreover, the inhibition in assay [6] was 2.88%. Moreover, the RAM network inhibition in assay [7] was 1.24%.

With `CC1CCCCC1NC(=O)CCS(=O)(=O)c1cccc2nonc12` (configuration not stated), the growth inhibition is -0.105% in assay [1] and 2.68% in assay [2]. In addition, the viability increase in assay [3] was -2.34%. In addition, the values for the viability in assay [4] and in assay [5] were 98.9% and 102%, respectively. Moreover, the inhibition in assay [6] is -0.06%. In addition, the RAM network inhibition in assay [7] is 0.88%.

With `COc1cccc(-n2c(Cc3cc(=O)[nH]c(=O)[nH]3)nnc2SC(C)C)c1`, the growth inhibition in assay [1] is -12.3%; in assay [2] it was 8.2%. Besides, in assay [3], the viability increase is -0.34%. Further, the figures for the viability in assay [4] and in assay [5] were 103% and 100%, respectively. For the same compound, the inhibition in assay [6] is 1.71%. Besides, in assay [7], the RAM network inhibition was 3.35%.

In the case of `CCCn1cc(SCC(=O)Nc2nnc(C)s2)c2ccccc21`, the growth inhibition in assay [1] is 3.3%; in assay [2], 0.865%. For the same compound, the viability increase in assay [3] is -2.55%. In addition, the viability in assay [4] is 91%; in assay [5], 96.2%. The inhibition in assay [6] is 1.1%. In addition, in assay [7], the RAM network inhibition is 3.75%.

For the compound `CCOC(=O)N1CCN(c2nc(C)cc(C(F)(F)F)n2)CC1`, the values for the growth inhibition in assay [1] and in assay [2] were 1.86% and -23.3%, respectively. Further, the viability increase in assay [3] was 2.84%. Besides, the viability in assay [4] is 102%; in assay [5], 96.5%. Further, in assay [6], the inhibition is 2.92%. Further, in assay [7], the RAM network inhibition was 2.23%.

As to `CCOc1ccc(CCNc2cc(C)nc3ncnn23)cc1OCC`, the growth inhibition in assay [1] is -1.77%; in assay [2] it was 4.5%. In addition, in assay [3], the viability increase is -2.06%. The viability in assay [4] was 90.3%; in assay [5], 94.1%. In assay [6], the inhibition is 1.71%. Moreover, the RAM network inhibition in assay [7] was 1.15%.

For the compound `O=C(CSc1oc(-c2ccco2)nc1S(=O)(=O)c1ccc(F)cc1)NCC1CCCO1` (configuration not stated), the growth inhibition is -6.81% in assay [1] and 0.32% in assay [2]. For the same compound, in assay [3], the viability increase was -1.31%. Further, the viability in assay [4] is 101%; in assay [5] it was 106%. Moreover, in assay [6], the inhibition is 0.295%. Besides, the RAM network inhibition in assay [7] is 3.81%.

Consider `Cc1cc(C)n(C(=O)CCN2C(=O)c3ccccc3C2=O)n1`, for which the figures for the growth inhibition in assay [1] and in assay [2] were -14.3% and 5.39%, respectively. For the same compound, the viability increase in assay [3] is 2%. The viability was 94.9% in assay [4] and 103% in assay [5]. In addition, in assay [6], the inhibition is -0.64%. The RAM network inhibition in assay [7] was -0.15%.

For `COc1ccc(Nc2oc(-c3ccccc3Cl)nc2C#N)cc1`, the results for the growth inhibition in assay [1] and in assay [2] were 9.48% and 0.98%, respectively. The viability increase in assay [3] was -8%. Also, the figures for the viability in assay [4] and in assay [5] were 6.01% (active) and 8.29% (active), respectively. Besides, in assay [6], the inhibition was 1.94%. Also, the RAM network inhibition in assay [7] is 7.73%.

Regarding `CCOC(=O)Nc1ccc2ncn(C)c(=O)c2c1`, the growth inhibition is -16.6% in assay [1] and -8.55% in assay [2]. The viability increase in assay [3] was -5.77%. Moreover, the viability in assay [4] was 101%; in assay [5], 94.8%. Also, the inhibition in assay [6] was -0.055%. The RAM network inhibition in assay [7] was 1.08%.

For the compound `CCN1CCN(c2cc(=O)n(C3CCCCC3)c(=O)[nH]2)CC1`, the growth inhibition is -13.3% in assay [1] and -10.1% in assay [2]. Moreover, the viability increase in assay [3] is 0.11%. Further, the viability in assay [4] was 104%; in assay [5], 102%. Moreover, in assay [6], the inhibition is 1.2%. In addition, in assay [7], the RAM network inhibition was 2.53%.

For the compound `CN(CCCNC(=O)C1CCC(=O)N1Cc1ccc(F)cc1)c1ccccc1` (configuration not stated), the growth inhibition in assay [1] is 4.99%; in assay [2], -8.76%. For the same compound, the viability increase in assay [3] is -1.51%. Also, the viability in assay [4] is 95.5%; in assay [5] it was 90.5%. The inhibition in assay [6] was 0.54%. For the same compound, the RAM network inhibition in assay [7] is 0.72%.

With `Cc1noc(C)c1S(=O)(=O)N1CCC(C(=O)N2CCC(N3CCCCC3)CC2)CC1`, the growth inhibition in assay [1] is -7.79%; in assay [2], 2.65%. Moreover, the viability increase in assay [3] was 0.18%. The viability is 101% in assay [4] and 102% in assay [5]. In addition, the inhibition in assay [6] is 1.78%. Also, the RAM network inhibition in assay [7] is -0.93%.

As to `O=C(Nc1ccc(F)cc1)C1CCC(N2C(=O)c3ccccc3C2=O)CC1` (configuration not stated), the growth inhibition in assay [1] was -11.6%; in assay [2], -20.7%. For the same compound, in assay [3], the viability increase was -7.05%. Also, the figures for the viability in assay [4] and in assay [5] were 86.3% and 96.1%, respectively. Besides, the inhibition in assay [6] was 1.48%. For the same compound, the RAM network inhibition in assay [7] was 12.4%.
